According to publication PMC11409854 (Chemical Science, 2024):
Converted amounts (≈) assume the structure as drawn. “And” between values parts separate entries of the source, which are not always exact repeats. Equal values may be shown once.

Legend:
[1] = tested on: NDM-1 and VIM-2; conditions: cited from earlier work
[2] = tested on: VIM-1 and IMP-1; conditions: cited from earlier work
[3] = target: IMP-1 (Serratia marcescens, UniProt P52699); assay: MBL inhibition, nitrocefin absorbance assay, IMP-1; format: biochemical
Chain of IMP-1 (P52699 19-246, looked up, species assumed): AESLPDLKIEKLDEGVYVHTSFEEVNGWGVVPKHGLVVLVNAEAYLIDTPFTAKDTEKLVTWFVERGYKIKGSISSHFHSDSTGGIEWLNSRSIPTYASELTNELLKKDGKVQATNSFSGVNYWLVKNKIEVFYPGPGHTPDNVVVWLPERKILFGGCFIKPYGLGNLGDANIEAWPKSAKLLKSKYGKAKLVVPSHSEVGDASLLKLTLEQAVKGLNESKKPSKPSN
Summary of the method: (§1)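 Absorbance inhibition assay for purified metallo-β-lactamases from a seven-enzyme panel. Nitrocefin served as substrate; enzyme hydrolysis of its β-lactam ring shifts the absorption spectrum, which is monitored by absorbance. IC50 was determined for the test compound.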

[4] = target: NDM-1 (Klebsiella pneumoniae, UniProt C7C422); assay: MBL inhibition, nitrocefin absorbance assay, NDM-1; format: biochemical
Chain of NDM-1 (C7C422 29-270, looked up): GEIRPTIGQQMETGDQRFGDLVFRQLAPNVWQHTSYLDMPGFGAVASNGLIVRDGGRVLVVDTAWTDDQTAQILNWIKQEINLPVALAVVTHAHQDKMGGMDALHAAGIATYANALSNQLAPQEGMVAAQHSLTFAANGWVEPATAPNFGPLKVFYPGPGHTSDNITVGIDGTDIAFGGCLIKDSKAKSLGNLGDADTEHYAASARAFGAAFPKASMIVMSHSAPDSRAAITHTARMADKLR
Summary of the method: as §1

[5] = tested on: K. pneumoniae BAA2146 (NDM-1); assay: MIC / checkerboard assay, K. pneumoniae BAA2146; format: cell-based; conditions: carbapenem alone
Summary of the method: (§2)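 Carbapenem (meropenem or doripenem) MICs were determined in μg mL−1 against NDM-producing K. pneumoniae and E. coli isolates. Each was tested alone and in the presence of fixed test compound at 16 μg mL−1 (7 μM) or 32 μg mL−1 (14 μM). Fold change is the MIC with compound relative to carbapenem alone.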

[6] = tested on: E. coli EN5141 (NDM-1, OXA-1); assay: MIC / checkerboard assay, E. coli EN5141; format: cell-based; conditions: carbapenem alone
Summary of the method: as §2

[7] = tested on: clinical isolates of NDM producing K. pneumoniae and E. coli; assay: Checkerboard assay, summary over NDM-producing isolates; format: cell-based; conditions: for fold decrease in the MIC value: with 16 μg mL^−1 VanNHdipi (7 μM); for fold reduction of the MIC value: with 32 μg mL^−1 VanNHdipi (14 μM), all strains
Summary of the method: as §2

[8] = tested on: K. pneumoniae R3934 (NDM-1); assay: MIC / checkerboard assay, K. pneumoniae R3934; format: cell-based; conditions: carbapenem alone
Summary of the method: as §2

[9] = tested on: K. pneumoniae R3934; assay: Time-kill kinetics of carbapenem combinations; format: cell-based; conditions: carbapenem alone (meropenem 8 μg mL^−1, doripenem 2 μg mL^−1)
Summary of the method: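 K. pneumoniae R3934 (NDM-1) was exposed to meropenem (4 or 8 μg mL−1) or doripenem (0.5 or 1 μg mL−1) with the test compound at 32 μg mL−1. Controls were untreated cultures and carbapenem alone (meropenem 8, doripenem 2 μg mL−1). Viable counts (Log CFU mL−1) were taken at 2, 4, 6 and 24 h; <50 CFU mL−1 was flagged.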

[10] = tested on: K. pneumoniae EN5136 (NDM-1, OXA-1, SHV); assay: MIC / checkerboard assay, K. pneumoniae EN5136; format: cell-based; conditions: carbapenem alone
Summary of the method: as §2

[11] = tested on: vancomycin-resistant strains (VRSA and VRE); assay: MIC across the panel of vancomycin-resistant strains; format: cell-based, Staphylococci and Enterococci; conditions: Staphylococcus aureus
[12] = tested on: MRSA ATCC 33591 biofilms; assay: Activity against mature biofilms of MRSA; format: cell-based, S. aureus; conditions: 20 μM, 24 h
[13] = tested on: B. subtilis 168; assay: Cell wall biosynthesis inhibition assay; format: cell-based, Bacillus subtilis; conditions: at PEC (vancomycin 0.4 μM, VanNHdipi 0.16 μM)
[14] = tested on: B. subtilis 168; assay: Physiologically effective concentration; format: cell-based, Bacillus subtilis
Summary of the method: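 B. subtilis 168 was grown to mid-log phase (OD500 0.35) and then given different concentrations of the test compound or vancomycin. The acute effect on growth was followed by optical density. The PEC is the concentration at which growth continues at a reduced rate, expressed as a multiple of the MIC.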

[15] = tested on: MRSA, methicillin-resistant S. aureus (ATCC 33591); assay: MIC determination; format: cell-based; conditions: Staphylococcus aureus, ATCC33591|MRSA
[16] = tested on: B. subtilis; assay: MIC determination against B. subtilis; format: cell-based; conditions: Bacillus subtilis
[17] = D-Ala-D-Lac versus D-Ala-D-Ala; cited from earlier work
[18] = tested on: MRSA; assay: Antagonization assay with N,N'-diacetyl-L-Lys-D-Ala-D-Ala; format: cell-based, S. aureus; conditions: Staphylococcus aureus, read-out: MIC in the presence of KAA
Summary of the method: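 Test compound or vancomycin was pre-incubated with N,N'-diacetyl-L-Lys-D-Ala-D-Ala (KAA) before being added to the MRSA suspension for MIC determination. MIC in the presence of KAA was compared with that without KAA.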

[19] = tested on: MRSA; assay: Time-kill kinetics against exponential phase MRSA; format: cell-based, S. aureus; conditions: at MIC (vancomycin: same across concentrations)
Summary of the method: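 Exponential-phase MRSA was exposed to the test compound or vancomycin at the MIC and higher multiples. Viable counts (Log CFU mL−1) were followed over time up to 24 h.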

[20] = tested on: GFP-MinD in B. subtilis 1981; assay: GFP-MinD localization; format: cell-based, Bacillus subtilis; conditions: at PEC (vancomycin 0.4 μM, VanNHdipi 0.16 μM)
[21] = tested on: B. subtilis 168 newly synthesized cytosolic proteins; assay: 2D gel-based proteome analysis with [35S]-methionine pulse labeling; format: cell-based, Bacillus subtilis; conditions: 10 min
Summary of the method: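 B. subtilis 168 cultures grown to OD500 0.35 were exposed for 10 min to the test compound or vancomycin at the physiologically effective concentration. Newly synthesised cytosolic proteins were pulse-labelled with [35S]-methionine, separated by 2D gel electrophoresis and compared with untreated cells by false-colour overlay (treated red, control green). Proteins were identified by LC-MS; regulation factor is the treated/control ratio.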

## O=C(O)c1ncsc1NS(=O)(=O)c1cccnc1 [ANT431]
[1]
  inhibitory activity: sub-micromolar
[2]
  fold less active than against NDM-1 and VIM-2: at least 20 fold

## c1ccc(CNCc2ccccn2)nc1 [BPYA, bis(pyridin-2-ylmethyl)amine]
[3]
  IC50: > 40000 nM
[4]
  IC50: 1200 nM

## C[C@@H](O)[C@H]1C(=O)N2C(C(=O)O)=C(S[C@@H]3CN[C@H](CNS(N)(=O)=O)C3)[C@H](C)[C@H]12 [Doripenem]
[5]
  MIC of carbapenem: 16 µg/mL
[6]
  MIC of carbapenem: 8 µg/mL
[7]
  MIC: 0.06 to 4 µg/mL
  fold reduction of the MIC value: 16–32 fold
[7]; NDM producing K. pneumoniae and E. coli
  fold decrease in the MIC value: 4-16 fold
[8]
  MIC of carbapenem: 16 µg/mL
[9]
  growth inhibition: no growth inhibition
[10]
  MIC of carbapenem: 8 µg/mL

## C[C@@H](O)[C@H]1C(=O)N2C(C(=O)O)=C(S[C@@H]3CN[C@H](C(=O)N(C)C)C3)[C@H](C)[C@H]12 [Meropenem]
[5]
  MIC of carbapenem: 8 µg/mL
[6]
  MIC of carbapenem: 2 µg/mL
[7]
  MIC: 0.06 to 4 µg/mL
  fold reduction of the MIC value: 16–32 fold
[7]; NDM-1 expressing K. pneumoniae strains
  fold decrease in the MIC value: 2-8 fold
[8]
  MIC of carbapenem: 64 µg/mL
[9]
  growth inhibition: did not show any growth inhibition
[10]
  MIC of carbapenem: 8 µg/mL

## CN[C@H](CC(C)C)C(=O)N[C@H]1C(=O)N[C@@H](CC(N)=O)C(=O)N[C@H]2C(=O)N[C@H]3C(=O)N[C@H](C(=O)N[C@H](C(=O)O)c4cc(O)cc(O)c4-c4cc3ccc4O)[C@H](O)c3ccc(c(Cl)c3)Oc3cc2cc(c3O[C@@H]2O[C@H](CO)[C@@H](O)[C@H](O)[C@H]2O[C@H]2C[C@](C)(N)[C@H](O)[C@H](C)O2)Oc2ccc(cc2Cl)[C@H]1O [Vancomycin]
[11]
  MIC: > 346 µM and > 512 µg/mL
[12]
  reduction in cell viability within the biofilms: minimal activity
[13]
  inhibition of cell wall biosynthesis (bubbles on cell surface): Bubble-like formations were observed
[14]; added at OD500 0.35
  PEC as multiple of MIC: 2 × MIC
[14]; added at OD500 0.35 (mid-log phase)
  physiologically effective concentration (PEC), growth retardation: 0.4 μM
[15]
  MIC: 0.6 µM (≈ 0.87 µg/mL)
[16]
  MIC: 0.2 µM (≈ 0.29 µg/mL)
[17]
  fold reduction in binding affinity: 1000 fold
[18]
  MIC: > 30 µM
[19]
  time to complete eradication: 24 h
[20]
  MinD delocalization: did not elicit any MinD protein delocalization
[21]; at PEC (vancomycin 0.4 μM, VanNHdipi 0.16 μM)
  Regulation factor (treated/control), CysC: 2.3 ± 0.1
[21]; at PEC
  Regulation factor (treated/control), GsaB: 2.8 ± 0.4
  Regulation factor (treated/control), Hom: 5.0 ± 3.8
  Regulation factor (treated/control), LysA: 2.7 ± 0.3
  Regulation factor (treated/control), MtnE: 2.4 ± 0.3
  Regulation factor (treated/control), MurF: 4.1 ± 1.6
  Regulation factor (treated/control), NfrA: 3.3 ± 0.2
  Regulation factor (treated/control), RpsB: 2.7 ± 0.3
  Regulation factor (treated/control), SdhA: 3.3 ± 1
  Regulation factor (treated/control), ThiG: 2.5 ± 0.1
  Regulation factor (treated/control), Udk: 3.1 ± 0.5
  Regulation factor (treated/control), YceC: 3.7 ± 0.9
  Regulation factor (treated/control), YoxD: 2.9 ± 0.1
  Regulation factor (treated/control), YpuA: 4.4 ± 0.3
  Regulation factor (treated/control), YqiG: 5.2 ± 1.3
  Regulation factor (treated/control), YtrB: 4.8 ± 0.5
  Regulation factor (treated/control), YtrE.2: 18.2 ± 8.98
